# From ChEMBL document CHEMBL4428127, “Discovery of 5-Phenyl-N-(pyridin-2-ylmethyl)-2-(pyrimidin-5-yl)quinazolin-4-amine as a Potent I Kur Inhibitor” (ACS Med Chem Lett, 2016)
# What was measured:
# [1] = molecular target: T1, Potassium voltage-gated channel subfamily A member 5 (Homo sapiens, UniProt P22460); experiment: Inhibition of human Kv1.5 transfected in mouse LTK cells at 0.3 uM; format: cell-based
# [2] = molecular target: T1, Potassium voltage-gated channel subfamily A member 5; experiment: Inhibition of human Kv1.5 transfected in mouse LTK cells; format: cell-based
# [3] = molecular target: Voltage-gated inwardly rectifying potassium channel KCNH2 (Homo sapiens, UniProt Q12809); experiment: Inhibition of human ERG expressed in HEK293 cells by thallium flux assay; format: cell-based
# Chain of Voltage-gated inwardly rectifying potassium channel KCNH2 (Q12809 whole entry): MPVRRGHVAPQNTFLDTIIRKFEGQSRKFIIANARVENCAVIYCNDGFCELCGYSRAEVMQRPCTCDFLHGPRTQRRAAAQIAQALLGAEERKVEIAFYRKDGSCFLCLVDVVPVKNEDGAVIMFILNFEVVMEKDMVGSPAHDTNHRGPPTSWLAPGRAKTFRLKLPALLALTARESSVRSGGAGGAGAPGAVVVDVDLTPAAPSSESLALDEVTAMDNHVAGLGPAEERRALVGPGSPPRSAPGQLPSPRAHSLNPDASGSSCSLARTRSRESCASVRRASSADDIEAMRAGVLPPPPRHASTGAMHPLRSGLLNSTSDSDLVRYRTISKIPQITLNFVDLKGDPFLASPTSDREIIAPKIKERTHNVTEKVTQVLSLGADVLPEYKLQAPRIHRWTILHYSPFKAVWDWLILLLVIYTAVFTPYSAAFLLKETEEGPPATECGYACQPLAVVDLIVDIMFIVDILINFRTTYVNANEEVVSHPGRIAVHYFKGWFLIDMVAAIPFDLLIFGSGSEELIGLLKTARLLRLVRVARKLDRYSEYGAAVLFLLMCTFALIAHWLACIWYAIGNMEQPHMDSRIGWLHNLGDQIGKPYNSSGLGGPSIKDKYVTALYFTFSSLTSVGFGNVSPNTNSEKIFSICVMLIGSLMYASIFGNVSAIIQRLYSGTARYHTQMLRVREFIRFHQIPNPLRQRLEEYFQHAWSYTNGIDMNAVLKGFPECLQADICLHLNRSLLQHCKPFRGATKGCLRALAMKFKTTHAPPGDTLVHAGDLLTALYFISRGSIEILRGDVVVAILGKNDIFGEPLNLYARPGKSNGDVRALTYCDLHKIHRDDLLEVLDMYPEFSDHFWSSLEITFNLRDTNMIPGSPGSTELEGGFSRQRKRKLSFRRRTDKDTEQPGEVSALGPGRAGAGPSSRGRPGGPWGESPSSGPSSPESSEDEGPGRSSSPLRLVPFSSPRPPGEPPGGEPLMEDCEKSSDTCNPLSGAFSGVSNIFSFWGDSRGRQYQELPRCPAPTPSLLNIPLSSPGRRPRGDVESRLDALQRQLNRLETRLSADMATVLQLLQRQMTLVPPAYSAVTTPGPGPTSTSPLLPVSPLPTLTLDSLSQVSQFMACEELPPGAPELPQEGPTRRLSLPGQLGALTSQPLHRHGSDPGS
# [4] = Metabolic stability in rat liver microsomes assessed as parent compound remaining at 10 mins; format: ADME, Microsome; details: read-out: Stability
# Outline: (§1)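 Compound incubated with rat or mouse liver microsomes; percent parent remaining measured at 10 min.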
# [5] = Metabolic stability in mouse liver microsomes assessed as parent compound remaining at 10 mins; format: ADME, Microsome; details: read-out: Stability; outline: as §1
# [6] = molecular target: T2, Cytochrome P450 2C9 (Homo sapiens, UniProt P11712); experiment: Inhibition of CYP2C9 (unknown origin) at 1 uM; format: ADME
# T2 sequence (P11712 whole entry): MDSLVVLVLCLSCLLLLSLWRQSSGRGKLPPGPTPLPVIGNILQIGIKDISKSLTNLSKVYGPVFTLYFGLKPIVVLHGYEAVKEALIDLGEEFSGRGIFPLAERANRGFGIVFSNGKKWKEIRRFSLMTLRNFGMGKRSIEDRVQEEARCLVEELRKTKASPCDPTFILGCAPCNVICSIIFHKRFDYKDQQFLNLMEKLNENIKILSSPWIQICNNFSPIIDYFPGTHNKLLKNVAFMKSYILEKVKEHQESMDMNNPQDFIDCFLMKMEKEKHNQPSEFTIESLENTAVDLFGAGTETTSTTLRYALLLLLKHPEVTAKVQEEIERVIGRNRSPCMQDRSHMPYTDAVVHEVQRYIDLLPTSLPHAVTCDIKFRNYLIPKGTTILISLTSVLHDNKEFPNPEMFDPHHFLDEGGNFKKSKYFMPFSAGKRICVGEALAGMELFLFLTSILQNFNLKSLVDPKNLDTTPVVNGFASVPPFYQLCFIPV
# [7] = molecular target: T3, Cytochrome P450 2C19 (Homo sapiens, UniProt P33261); experiment: Inhibition of CYP2C19 (unknown origin) at 1 uM; format: ADME
# T3 sequence (P33261 whole entry): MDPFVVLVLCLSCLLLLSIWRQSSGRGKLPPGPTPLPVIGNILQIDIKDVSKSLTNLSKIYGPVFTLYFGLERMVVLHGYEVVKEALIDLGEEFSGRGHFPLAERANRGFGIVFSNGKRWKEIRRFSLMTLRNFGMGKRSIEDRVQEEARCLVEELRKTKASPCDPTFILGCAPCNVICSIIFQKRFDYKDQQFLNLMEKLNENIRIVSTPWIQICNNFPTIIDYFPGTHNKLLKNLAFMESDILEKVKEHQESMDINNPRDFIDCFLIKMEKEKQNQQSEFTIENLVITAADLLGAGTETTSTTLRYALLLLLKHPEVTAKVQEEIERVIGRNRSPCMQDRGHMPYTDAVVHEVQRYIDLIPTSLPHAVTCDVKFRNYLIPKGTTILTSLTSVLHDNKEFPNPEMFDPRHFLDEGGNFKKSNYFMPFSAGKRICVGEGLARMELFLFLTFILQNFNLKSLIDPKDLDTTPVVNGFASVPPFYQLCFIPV
# [8] = molecular target: T4, hERG (KCNH2) (Homo sapiens, UniProt Q12809); experiment: Inhibition of human ERG expressed in HEK293 cells at 1 uM by thallium flux assay; format: cell-based; details: HEK293 cells that express hERG
# T4 sequence (Q12809 whole entry): as the sequence (Q12809 whole entry) above
# [9] = molecular target: T4, hERG (KCNH2); experiment: Inhibition of human ERG expressed in HEK293 cells at 0.3 uM by thallium flux assay; format: cell-based; details: HEK293 cells that express hERG
# [10] = Stability in rat liver microsomes; format: ADME, Microsome
# [11] = Clearance in Sprague-Dawley rat hemodynamic/VERP model at 2 mg/kg, iv; format: ADME, organism-based; details: in vivo
# [12] = Volume of distribution at steady state in Sprague-Dawley rat hemodynamic/VERP model at 2 mg/kg, iv; format: ADME, organism-based; details: in vivo, read-out: Vdss
# [13] = Half life in Sprague-Dawley rat hemodynamic/VERP model at 2 mg/kg, iv; format: ADME, organism-based; details: in vivo
# [14] = Half life in Sprague-Dawley rat hemodynamic/VERP model at 5 mg/kg, po; format: ADME, organism-based; details: in vivo
# [15] = Oral bioavailability in Sprague-Dawley rat hemodynamic/VERP model at 5 mg/kg; format: ADME, organism-based; details: in vivo
# [16] = Pro-arrhythmic activity in rat assessed as plasma concentration required to increase 98 +/- 3% ventricular effective refractory period at 10 mg/kg, iv as 10 mins infusion; format: ADME, organism-based
# Outline: (§2)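 Rats fitted with a multielectrode catheter in the left ventricle to record ventricular effective refractory period. Dose 10 mg/kg i.v. infused over 10 min, n = 2. Percent VERP increase reported together with the plasma concentration reached.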
# [17] = system: Rattus norvegicus; experiment: Pro-arrhythmic activity in rat assessed as increase in ventricular effective refractory period at 10 mg/kg, iv as 10 mins infusion; format: ADME, organism-based; details: in vivo; outline: as §2
# [18] = system: Oryctolagus cuniculus; experiment: Increase in atrial effective refractory period in rabbit at 3 mg/kg, iv as 30 mins infusion measured at 20 mins; format: functional
# Outline: (§3)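 Anesthetized rabbits given 3 mg/kg i.v. in DMF vehicle, infused over 30 min, n = 3–4. Atrial ERP, VERP, QTc (Delta QTc cf), systolic and mean blood pressure, and heart rate recorded as change at 20 min. Plasma concentration sampled at the end of infusion.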
# [19] = Plasma concentration in rabbit at 3 mg/kg, iv as 30 mins infusion; format: ADME, organism-based, Oryctolagus cuniculus; outline: as §3
# [20] = Toxicity in rabbit assessed as change in systolic blood pressure at 3 mg/kg, iv as 30 mins infusion measured at 20 mins; format: organism-based, Oryctolagus cuniculus; details: in vivo; outline: as §3
# [21] = Toxicity in rabbit assessed as change in mean blood pressure at 3 mg/kg, iv as 30 mins infusion measured at 20 mins; format: organism-based, Oryctolagus cuniculus; details: in vivo; outline: as §3
# [22] = Toxicity in rabbit assessed as change in heart rate at 3 mg/kg, iv as 30 mins infusion measured at 20 mins; format: organism-based, Oryctolagus cuniculus; details: in vivo; outline: as §3
# [23] = molecular target: T2, Cytochrome P450 2C9; experiment: Inhibition of CYP2C9 (unknown origin) at 4 uM; format: ADME
# [24] = molecular target: T3, Cytochrome P450 2C19; experiment: Inhibition of CYP2C19 (unknown origin) at 3 uM; format: ADME
# [25] = Toxicity in Sprague-Dawley rat VEPR model assessed as seizures at plasma concentration of 7.7 uM administered at 10 mg/kg, iv; format: organism-based; details: in vivo
# [26] = Toxicity in rabbit assessed as change in corrected QT time interval at 3 mg/kg as 30 mins infusion; format: organism-based, Oryctolagus cuniculus; details: in vivo, iv, 0.5 h; outline: as §3
# [27] = Plasma concentration in rat VERP model at 3 mg/kg, iv as 5 mins infusion measured 10 mins post dose; format: ADME, organism-based
# Outline: (§4)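 Rat VERP model, i.v. infusion over 5 min at 3 or 10 mg/kg. Plasma and brain concentrations measured 10 min after the end of infusion.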
# [28] = Drug uptake in brain of rat VERP model at 3 mg/kg, iv as 5 mins infusion measured 10 mins post dose; format: ADME, organism-based; details: read-out: Drug uptake; outline: as §4
# [29] = Plasma concentration in rat VERP model at 10 mg/kg, iv as 5 mins infusion measured 10 mins post dose; format: ADME, organism-based; outline: as §4
# [30] = Drug uptake in brain of rat VERP model at 10 mg/kg, iv as 5 mins infusion measured 10 mins post dose; format: ADME, organism-based; details: read-out: Drug uptake; outline: as §4
# [31] = molecular target: T4, hERG (KCNH2); experiment: Inhibition of human ERG expressed in HEK293 cells at 10 uM by thallium flux assay; format: cell-based; details: HEK293 cells that express hERG
# T1 sequence (P22460 whole entry): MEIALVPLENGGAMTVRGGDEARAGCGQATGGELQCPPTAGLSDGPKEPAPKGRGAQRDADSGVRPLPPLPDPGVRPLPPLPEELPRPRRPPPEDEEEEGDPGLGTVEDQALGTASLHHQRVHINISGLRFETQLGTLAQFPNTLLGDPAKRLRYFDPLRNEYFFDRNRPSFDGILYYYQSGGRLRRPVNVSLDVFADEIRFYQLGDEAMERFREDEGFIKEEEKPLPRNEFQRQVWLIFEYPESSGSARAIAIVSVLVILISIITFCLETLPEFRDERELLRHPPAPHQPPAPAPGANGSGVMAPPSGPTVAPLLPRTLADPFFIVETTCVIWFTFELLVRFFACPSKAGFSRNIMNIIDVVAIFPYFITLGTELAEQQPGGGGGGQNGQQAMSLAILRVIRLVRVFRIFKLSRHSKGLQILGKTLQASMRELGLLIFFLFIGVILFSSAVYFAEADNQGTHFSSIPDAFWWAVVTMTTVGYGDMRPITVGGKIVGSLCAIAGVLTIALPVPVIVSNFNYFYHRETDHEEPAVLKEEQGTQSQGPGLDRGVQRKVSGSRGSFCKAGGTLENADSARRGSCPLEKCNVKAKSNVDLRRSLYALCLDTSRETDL
structure (smiles),measurement,setting,value
COCCNc1ncc(-c2nc(NCc3ccccn3)c3c(-c4ccccc4)cccc3n2)cn1,inhibition,[1],20%
c1ccc(-c2cccc3nc(C4CC4)nc(NCc4ccccn4)c23)cc1,IC50,[2],170 nM
c1ccc(-c2cccc3nc(-c4ccncc4)nc(NCc4ccccn4)c23)cc1,IC50,[2],40 nM
same,IC50,[3],6700 nM
c1ccc(-c2cccc3nc(-c4cccnc4)nc(NCc4ccccn4)c23)cc1,IC50,[2],60 nM
same,remaining at 10 min,[4],7%
same,remaining at 10 min,[5],22%
same,inhibition (INH),[6],Active
same,inhibition (INH),[7],Active
Clc1nc(NCc2ccccn2)c2ccc(-c3ccccc3)cc2n1,inhibition,[1],9%
c1ccc(-c2cccc3nc(-c4cncs4)nc(NCc4ccccn4)c23)cc1,IC50,[2],50 nM
same,IC50,[3],6200 nM
Cc1n[nH]c(C)c1-c1nc(NCc2ccccn2)c2c(-c3ccccc3)cccc2n1,inhibition,[1],20%
c1ccc(-c2cccc3nc(-c4cn[nH]c4)nc(NCc4ccccn4)c23)cc1,IC50,[2],160 nM
same,inhibition at 1 µM,[8],88%
O=c1ccc(-c2nc(NCc3ccccn3)c3c(-c4ccccc4)cccc3n2)c[nH]1,IC50,[2],110 nM
same,inhibition at 0.3 µM,[9],91%
CN(C)c1nc(NCc2ccccn2)c2c(-c3ccccc3)cccc2n1,inhibition,[1],59%
same,IC50,[3],2500 nM
COc1cncc(-c2nc(NCc3ccccn3)c3c(-c4ccccc4)cccc3n2)c1,IC50,[2],120 nM
N#Cc1ccc(-c2nc(NCc3ccccn3)c3c(-c4ccccc4)cccc3n2)cn1,IC50,[2],130 nM
same,inhibition at 1 µM,[8],51%
NC(=O)c1nc(NCc2ccccn2)c2c(-c3ccccc3)cccc2n1,inhibition,[1],9%
N#Cc1nc(NCc2ccccn2)c2c(-c3ccccc3)cccc2n1,IC50,[2],50 nM
same,IC50,[3],> 80000 nM
Fc1cccc(-c2cccc3nc(-c4cncnc4)nc(NCc4ccccn4)c23)c1,inhibition,[1],37%
FC(F)(F)c1ccc(-c2cccc3nc(-c4cncnc4)nc(NCc4ccccn4)c23)cc1,IC50,[2],150 nM
Clc1nc(NCc2ccccn2)c2cc(-c3ccccc3)ccc2n1,inhibition,[1],14%
Fc1ccc(-c2cccc3nc(-c4cncnc4)nc(NCc4ccccn4)c23)cc1,IC50,[2],250 nM
FC(F)(F)c1nc(NCc2ccccn2)c2c(-c3ccccc3)cccc2n1,IC50,[2],80 nM
same,IC50,[3],10000 nM
NC(=O)c1ccc(-c2cccc3nc(-c4cncnc4)nc(NCc4ccccn4)c23)cc1,inhibition,[1],8%
Clc1nc(NCc2ccccn2)c2c(-c3ccccc3)cccc2n1,IC50,[2],70 nM
same,inhibition,[1],86%
same,IC50,[3],> 80000 nM
same,Stability,[10],Unstable
same,clearance,[11],8.2 mL/min/kg
same,Vd,[12],2.3 L/kg
same,half-life,[13],7.3 h
same,half-life,[14],1.9 h
same,bioavailability,[15],10%
same,concentration at 10 min,[16],26 µM
same,Activity,[17],98%
same,Activity,[18],9%
same,concentration at 0.5 h,[19],9.1 µM
same,Activity,[20],0.1%
same,Activity,[21],-1%
same,Activity,[22],-3.2%
Clc1nc(NCc2ccccn2)c2cccc(-c3ccccc3)c2n1,inhibition,[1],9%
Cc1nc(NCc2ccccn2)c2c(-c3ccccc3)cccc2n1,inhibition,[1],72%
same,IC50,[3],4600 nM
c1ccc(-c2cccc3nc(-c4cncnc4)nc(NCc4ccccn4)c23)cc1,IC50,[2],90 nM
same,clearance,[11],4.6 mL/min/kg
same,Vd,[12],5.2 L/kg
same,half-life,[13],15 h
same,half-life,[14],3.5 h
same,bioavailability,[15],6.3%
same,Activity,[17],Non-Toxic
same,Activity,[18],21.4%
same,concentration at 0.5 h,[19],2.7 µM
same,remaining at 10 min,[4],58%
same,remaining at 10 min,[5],75%
same,inhibition (INH),[23],Active
same,inhibition (INH),[24],Active
same,Activity,[25],Non-Toxic
same,Time,[26],13 ms
same,Activity,[20],-3.4%
same,Activity,[21],-3.8%
same,Activity,[22],-3.1%
same,concentration at 10 min,[27],3.1 µM
same,concentration at 10 min,[28],8.8 µM
same,concentration at 10 min,[29],7.7 µM
same,concentration at 10 min,[30],25 µM
same,inhibition at 10 µM,[31],43%
COc1ncc(-c2nc(NCc3ccccn3)c3c(-c4ccccc4)cccc3n2)cn1,IC50,[2],100 nM
Cn1cncc1-c1nc(NCc2ccccn2)c2c(-c3ccccc3)cccc2n1,inhibition,[1],41%
same,IC50,[3],2700 nM
Cc1noc(C)c1-c1nc(NCc2ccccn2)c2c(-c3ccccc3)cccc2n1,IC50,[2],90 nM
same,IC50,[3],3100 nM
